Data published in paper PMC3940261 (Integrative biology : quantitative biosciences from nano to …, 2014).

How the values were obtained:
[1] = system: peptidase activity in U937 cells; test: Single-cell chemical cytometry of fluorescent reporter peptide degradation; format: cell-based, human; settings: for most common fragment peak pattern: single U937 cells
[2] = system: peptidase activity in U937 cells; format: cell-based, human; settings: ensemble lysates, commercial capillary electrophoresis system
Method in brief: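 U937 cells were cultured long-term with the test compound (1, 2, 4, 8, 16 μM; DMSO ≤0.1%) or DMSO vehicle. A FAM-labelled reporter peptide (100 μM) and a carboxyfluorescein internal standard (20 μM) were loaded by pinocytosis for 10 min at 37 °C; hypotonic lysis set t = 0. Cells were held at 10⁶ cells/mL for 1 h at room temperature, then heat-lysed at 95 °C for 4 min. Supernatant was run on a bare 30-cm, 30-μm i.d. capillary, spiked with intact-substrate and K-FAM standards, and peaks were Gaussian-fitted.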

[3] = system: degradation of a fluorogenic reporter; settings: 24 h exposure to media containing 1 μM Tosedostat; cited from earlier work
[4] = system: four common aminopeptidases; settings: cited from earlier work
LTA4 hydrolase = settings: in vitro; cited from earlier work
leucine aminopeptidase = settings: in vitro; cited from earlier work
[5] = target: purine-sensitive aminopeptidase (PuSA); settings: in vitro; cited from earlier work
aminopeptidase N (CD 13) = settings: in vitro; cited from earlier work

Structure (SMILES)	peptidase activity in drug-treated cells relative to a vehicle control ([1]; at all doses (1, 2, 4, 8, 16 μM))	most common fragment peak pattern ([1]; dose 1 μM)	most common fragment peak pattern ([1]; dose 2 μM)	most common fragment peak pattern ([1]; dose 4 μM)	most common fragment peak pattern ([1]; dose 8 μM)	number of fluorescent fragment peaks from drug-treated cells [2]	inhibition of degradation of a fluorogenic reporter [3]	IC50 [4]	IC50 (LTA4 hydrolase)	IC50 (leucine aminopeptidase)	IC50 [5]	IC50 (aminopeptidase N (CD 13))
CC(C)C[C@@H](C(=O)N[C@H](C(=O)OC1CCCC1)c1ccccc1)[C@H](O)C(=O)NO [Tosedostat]	inhibited	3 peaks	3 peaks	2 peaks	2 peaks	≤ 8 fluorescent fragment peaks	50%	nanomolar-range				
CC(C)C[C@@H](C(=O)N[C@H](C(=O)O)c1ccccc1)[C@H](O)C(=O)NO [active form of Tosedostat]									nanomolar range	nanomolar range	nanomolar range	nanomolar range
